From PubChem BioAssay
Rows were chosen to be rich in hits. Some 1.9% of all compounds tested hit in one or more screens of this group.
SR-BI DiI inh = inhibitors of SR-BI mediated HDL lipid uptake, primary screen, ldlA[mSR-BI] cells, fluorescence, single point; Scavenger receptor class B member 1 (Mus musculus), Q61009; ldlA[mSR-BI] CHO cells, DiI-HDL uptake fluorescence, 3 h; inhibition, % at 12.5 µM; actives 0.96% (n = 320,000);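 active = mean replicate inhibition of at least 70% and a set share of replicates each scoring 70 or more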;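 also: 0% = median of neutral control wells and 100% = median of positive control wells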
UBC13 polyUb = UBC13 polyubiquitin chain formation inhibitors, primary screen, biochemical, TR-FRET, uHTS. Ubiquitin-conjugating enzyme E2 N (Homo sapiens), P61088. inhibition, % at 20 µM. actives 0.47% (n = 330,000). AID 485273, 2010; in the data active = inhibition above about 45%, passing the limit was not always enough
SR-BI uptake up = activators of SR-BI mediated DiI-HDL uptake, primary screen, ldlA[mSR-BI] CHO cells, DiI fluorescence. 3 h; 100 = double the neutral-control signal. activation, % at 12.5 µM. actives 0.096% (n = 320,000);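 active = mean replicate activation of at least 60% and every replicate at or above 60%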;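 also: 0% = median plate neutral-control signal and 100% = twice that signal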
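system = CHO ldlA[mSR-BI] cells, LDL receptor-null, SR-BI overexpressing | medium = Ham's F12 with 0.5% BSA, HEPES 25 mM, pH 7.4 | probe or stimulus = DiI-HDL 10 µg/mL | compound dosing = single-point compound dose | incubation = compound exposure 3 h, 37 °C | technique = DiI fluorescence, bottom read | read-out = cell-associated DiI fluorescence as measure of HDL uptake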
Neddyl block = inhibitors of cullin neddylation, primary screen, biochemical, TR-FRET, uHTS, NAE and Ubc12 | NEDD8-conjugating enzyme Ubc12 (Homo sapiens) + NEDD8-activating enzyme E1 regulatory … | actives 0.58% (n = 360,000) | AID 651699, 2012 | inhibition, % at 25 µM; in the data active = inhibition above about 36%
Target sequence (P61081 whole entry, looked up): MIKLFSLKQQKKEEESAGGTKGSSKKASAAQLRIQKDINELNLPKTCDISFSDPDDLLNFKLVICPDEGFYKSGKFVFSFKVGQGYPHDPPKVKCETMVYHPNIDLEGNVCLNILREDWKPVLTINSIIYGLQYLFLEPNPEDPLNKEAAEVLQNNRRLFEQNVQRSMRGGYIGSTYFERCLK
Target sequence (Q13564 whole entry, looked up): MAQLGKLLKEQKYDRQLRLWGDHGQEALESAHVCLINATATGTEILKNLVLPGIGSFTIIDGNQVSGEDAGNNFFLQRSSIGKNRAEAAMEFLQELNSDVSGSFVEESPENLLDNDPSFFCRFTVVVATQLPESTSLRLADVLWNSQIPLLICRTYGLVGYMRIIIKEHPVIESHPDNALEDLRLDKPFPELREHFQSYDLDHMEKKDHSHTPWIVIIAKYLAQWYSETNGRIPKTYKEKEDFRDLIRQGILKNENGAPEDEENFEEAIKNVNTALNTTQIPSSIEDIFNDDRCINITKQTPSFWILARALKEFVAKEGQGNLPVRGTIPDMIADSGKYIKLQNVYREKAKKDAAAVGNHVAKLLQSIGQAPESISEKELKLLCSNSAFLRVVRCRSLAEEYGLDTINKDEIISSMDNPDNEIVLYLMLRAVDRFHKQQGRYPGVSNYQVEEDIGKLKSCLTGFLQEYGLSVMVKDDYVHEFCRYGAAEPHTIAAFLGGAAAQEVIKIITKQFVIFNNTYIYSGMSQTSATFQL
Neddyl inh conf = blockade of NEDD8 conjugation to cullin – biochemical, TR-FRET, single concentration, confirmation. AID 652217, 2013. actives 13% (n = 1,800). shares compounds with Neddyl block. TR-FRET cullin neddylation biochemical assay. calls only at 25 µM; in the data active = inhibition above about 40%;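 also: neddylation substrate is the cullin 1 ring ligase complex with SKP2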
Active calls of the source: *; i = inactive; . = no result given; + = active, no number.

SMILES | SR-BI DiI inh | UBC13 polyUb | SR-BI uptake up | Neddyl block | Neddyl inh conf
CCOc1ccccc1Nc1nc(-c2sc(NC(=O)c3cccc(Cl)c3)nc2C)cs1 | 104* | 0 | -104 | 3 | .
Cc1nnn(-c2nonc2N)c1C(=O)N/N=C/c1cccc2ccccc12 | 56 | -2 | -56 | 43* | i
COc1ccc(CNC(=O)CN(C(=O)c2csnn2)c2cccc(C(C)=O)c2)cc1 | -10 | 2 | 10 | 4 | .
CC(=O)c1ccc2c3c(cccc13)CC2 | -9 | 43 | 9 | 38* | i
NC(=O)c1cccc(-c2coc3c(C(=O)NC4CCCCC4)cccc23)c1 | . | . | . | 17 | .
O=C(N/N=C/c1cccc(O)c1)c1ccc(COc2cccc3cccnc23)cc1 | 37 | 1 | -37 | 4 | .
COc1ccccc1-c1cccc([C@@H]2C[C@H]3[C@H](CON3C)CN2C)c1 | -5 | . | 5 | -5 | .
Nc1cc2c(cc1Br)-c1c(C(=O)O)cccc1C2O (stereo not given) | -15 | . | 15 | 39* | i
COC(=O)C[C@H]1C=C[C@@H](NC(=O)NC2CCCCC2)[C@@H](CO)O1 | . | . | . | 1 | .
CCn1c(=O)c2cc(C(=O)N3CCCC3)sc2c2ccccc21 | . | 20 | . | . | .
CCOC(=O)c1[nH]c2ccc(F)cc2c1NC(=O)CN1CCN(C/C=C/c2ccccc2)CC1 | 26 | 17 | -26 | 42* | i
Cn1c(=O)n(C)c2cc(S(=O)(=O)Nc3ccccc3C(=O)O)ccc21 | -5 | -2 | 5 | 42* | i
COc1ccc(NC(=S)NNC(=S)Nc2cccc(C(F)(F)F)c2)cc1 | 54 | -14 | -54 | -18 | .
CCOC(=O)c1ccc(NC(=O)c2ccc(C)c(S(=O)(=O)N3CCOCC3)c2)cc1 | 87* | 6 | -87 | 6 | .
CC(C(=O)Nc1ccc2nccnc2c1)N1C(=O)C2C3C=CC(C3)C2C1=O (stereo not given) | 5 | -12 | -5 | 54* | .
O=C(O)c1ccc(/C=N/NC(=O)c2cc3c(ccc4ccccc43)o2)cc1 | -6 | -25 | 6 | 43* | i
COc1ccc(CC(NC(C)=O)C(=O)NC2CCN(c3nc(C)cc(C)c3C#N)CC2)c(OC)c1 (stereo not given) | 20 | 12 | -20 | 41* | i
COC(=O)C1(C(=O)OC)C[C@H](/C=C/c2ccccc2)N(Cc2ccccc2OC)[C@@H]1c1ccccc1 | . | . | . | 0 | .
COC(=O)[C@H](Cc1ccccc1)NC(=O)/C=C/[C@H]1O[C@@H](n2ccc(=O)[nH]c2=O)[C@H](O)[C@@H]1O | . | . | . | -5 | .
CCOC(=O)CCCCCC(=O)Nc1ccc2c(c1)C(=O)N([C@H](C)CO)C[C@H](C)[C@@H](CN(C)C(=O)Nc1ccccc1)OCCCC[C@@H](C)O2 | . | . | . | -4 | .
C=C(CN(C)C)C(=O)c1ccc2c(c1)OCO2 | 109* | . | -109 | . | .
CCC1CCCN1Cn1cnc2c([nH]c3ccc(OC)cc32)c1=O (stereo not given) | -2 | -2 | 2 | . | .
O=C1N/C(=C/c2cccn2-c2ccc(F)cc2)C(=O)N1Cc1ccccc1 | 17 | 9 | -17 | . | .
CC(C)c1ccc(S(=O)(=O)c2n[nH]n3c2nc(=O)c2ccccc23)cc1 | 5 | -10 | -5 | 50* | i
COc1cccc(N2CCN(CC(=O)NC(=O)NC3CCCCC3)CC2)c1 | -7 | 1 | 7 | 2 | .
SMILES | SR-BI DiI inh | UBC13 polyUb | SR-BI uptake up | Neddyl block | Neddyl inh conf
COc1ccc2nc(NC(=O)c3cc(C)oc3C)sc2c1 | 83* | 4 | -83 | 21 | .
CCOC(=O)Nc1c(C(=O)OC)[nH]c2cccc(OC)c12 | -10 | 17 | 10 | 42* | i
CCOC(=O)c1sc2nccc(N(C)C)c2c1N=CNOC | 42 | 4 | -42 | 21 | .
Cc1cc(-c2ccccc2)nc(N(C)N)c1S(C)(=O)=O | 6 | 2 | -6 | 39* | i
C#CCOc1ccc(Cl)cc1/C=N/O | -5 | 6 | 5 | -3 | .
CCN(C[C@H]1N[C@@](CC)(C(=O)OC)[C@H]2C(=O)N(Cc3ccccc3)C(=O)[C@@H]12)S(=O)(=O)c1ccc(F)cc1 | -10 | 1 | 10 | 2 | .
O=C(CN1c2ccccc2Sc2ccccc21)NNC(=S)Nc1ccc(Cl)cc1Cl | 76* | -8 | -76 | -13 | .
CCOc1[nH]n(-c2ccc(Cl)cc2)c(=O)c1C=Nc1ccc(Cl)cc1 | 75* | 6 | -75 | -9 | .
O=C1C=C(c2ccc(F)cc2OCc2ccccc2)C[C@@H](c2ccc(F)cc2)C1 | 75* | -11 | -75 | -4 | .
CCCC(=O)N1CCCC1(C)C(=O)Nc1ccc2c(c1)CCN2C(C)=O (stereo not given) | . | . | . | 2 | .
O=C(NC(=S)Nc1ccc(N2CCCC2)cc1)c1ccc(F)cc1 | 34 | -8 | -34 | -1 | .
NC1=Nc2cccc3cccc1c23 | 17 | -56 | -17 | 49* | i
COc1ccc(-c2nnn(CC(=O)N(c3cccc(O)c3)C(C)C(=O)NC3CCCC3)n2)cc1OC (stereo not given) | 16 | -2 | -16 | -3 | .
O=c1c[n+]([O-])c2ccccc2n1OCc1c(F)cccc1F | -16 | -9 | 16 | 42* | +
O=C(O)[C@@H]1Cc2c([nH]c3ccccc23)C2CCC(=O)N21 (stereo not given in full) | -8 | -6 | 8 | 52* | i
CC1=C(C(=O)N2CCOCC2)CC(CC(=O)NC2CCCC2)C(=O)N1Cc1ccccc1 (stereo not given) | . | . | . | 1 | .
COc1cc2ccnc(C=NO)c2cc1OC | . | . | . | 41* | i
FC(F)(F)c1cccc(-c2ccn3ncnc3n2)c1 | 1 | 4 | -1 | 41* | i
CC(NC(=O)C(C)N1c2cccc3cccc(c23)S1(=O)=O)c1ccccc1 (stereo not given) | 0 | 4 | 0 | 42* | i
CCOc1cc(C2NC(=O)c3ccccc3O2)ccc1OC(C)C (stereo not given) | 18 | -9 | -18 | 45* | i
O=C(Nc1ccccc1Cl)Nc1ccnn1C1CCN(C(=O)C2CCOC2)CC1 (stereo not given) | . | . | . | -3 | .
Cc1cccn2c(=O)c3cc(C(=O)N4CC(C)CC(C)C4)sc3nc12 (stereo not given) | . | 14 | . | . | .
COc1cc(N)c(Br)cc1C(=O)O | -9 | 4 | 9 | -6 | .
CN(Cc1ccccc1F)C(=O)CN1c2cccc3cccc(c23)S1(=O)=O | -11 | 10 | 11 | 50* | +
COc1ccc(Cl)c2sc(NC(=O)C3=COCCO3)nc12 | 18 | -9 | -18 | 42* | i
NC(=S)NN=C1CCC2(CCCCC2)CC1 | 85* | . | -85 | -5 | .
COc1ccc([N+](=O)[O-])cc1NC(=O)c1ccccc1N(C)S(C)(=O)=O | -12 | -3 | 12 | -19 | .
CCc1nc(N2CCN(Cc3ccc4c(c3)OCO4)CC2)c2oc3ccccc3c2n1 | -12 | 8 | 12 | 44* | i
CCCOc1ccc(-c2c(C(=O)N/N=C/c3ccncc3)nnn2-c2nonc2N)cc1 | 39 | 2 | -39 | -16 | .
